Experiment: Toxicity liver stage against HepG2, at 10uM
Format: cell-based
Set-up: test concentration 10 uM, cell line HepG2-A16-CD81EGFP
Details: human, HepG2-A16-CD81EGFP cells; read-out: INHIBITION
Procedure, shortened: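 Uninfected HepG2-A16-CD81EGFP cells, 3 × 10^3 per well, 1536-well, plated on prespotted compound at 10 μM final, parasite-free screening media added to match infected plates; puromycin 10 μM positive, DMSO 0.5% negative; run in parallel with 48 h PbLuc assay at 37 °C, 5% CO2; viability by CellTiter-Glo luminescence, normalized to controls.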

CN(C)Cc1noc2c1CN(Cc1ccsc1)CC2
cytotoxicity at 10 µM: -2.88%

CC(Oc1ccccc1C(F)(F)F)C(=O)NCC(N)=O (stereo not given)
cytotoxicity at 10 µM: -8.38%

O=C(c1cccs1)N1CCC2(CC1)CCN(S(=O)(=O)C1CC1)CC2
cytotoxicity at 10 µM: -106%

Cc1nc(N(C)C)nc(N2CCC3(CC2)CNC(=O)O3)c1C
cytotoxicity at 10 µM: 14.9%

Cc1ccnn1CCC(=O)N1C[C@@H]2CC[C@H]1CN(CC(=O)N(C)C)C2
cytotoxicity at 10 µM: 8.42%

CC(C)=CCN1CCN(C(C)c2cccnc2)CC1 (stereo not given)
cytotoxicity at 10 µM: -2.65%

O=C(CCc1nc2cccnc2[nH]1)NCc1ccc2c(c1)OCO2
cytotoxicity at 10 µM: 0.356%

Cc1cnc(C(=O)N2CCNCC2C(=O)NCc2ccncc2)cn1 (stereo not given)
cytotoxicity at 10 µM: 0.89%

O=S(=O)(C1CC1)N1CCC(Cn2cccn2)CC1
cytotoxicity at 10 µM: -8.29%

c1ccc(NC[C@@H]2CCC[C@@H]3CN(Cc4cccnc4)C[C@@H]32)nc1
cytotoxicity at 10 µM: 2.78%

Cc1ccc(C)c(NC(=O)N(C)Cc2cnn(C)c2)c1
cytotoxicity at 10 µM: -3.02%

Cc1nc(CNC(=O)NCc2ccc(OCC3CC3)nc2)cs1
cytotoxicity at 10 µM: 5.07%

Cc1noc(CN(C)Cc2cnc(N3CCOCC3)nc2)n1
cytotoxicity at 10 µM: -14%

Cc1noc([C@@H]2C[C@H](NC(=O)NC(C)C)CN2C)n1
cytotoxicity at 10 µM: -10.1%

CN(C)c1ccc(NC(=O)c2cccc(N(C)C)c2)nc1
cytotoxicity at 10 µM: 23.3%

CN(CC(=O)Nc1nc2c(s1)CCCCCC2)C(=O)c1ccco1
cytotoxicity at 10 µM: 37.9%

CC/N=c1\nc(NCC)nc2n1C(O)(Nc1cccc(Cl)c1Cl)CS2 (stereo not given)
cytotoxicity at 10 µM: 14.1%

CS(=O)(=O)Nc1cccc(CNC(=O)CCc2ccsc2)c1
cytotoxicity at 10 µM: 2.24%

CCN(C)C(=O)c1cccc(S(=O)(=O)NCCc2nc(C)cc(=O)[nH]2)c1
cytotoxicity at 10 µM: -39.9%

CCc1nc2n(n1)CCCC2Nc1nc(C2CC2)ns1 (stereo not given)
cytotoxicity at 10 µM: 3.03%

CCCn1nccc1NC(=O)CN1CCOC(Cn2cc(C)cn2)C1 (stereo not given)
cytotoxicity at 10 µM: 1.88%

COc1ccc(C)cc1CN1CCn2cccc2C1C (stereo not given)
cytotoxicity at 10 µM: 18.3%

COc1ccc(NC2CCCN(Cc3cnc(N(C)C)s3)C2)cc1 (stereo not given)
cytotoxicity at 10 µM: 0.88%

Cc1ccc(NCc2cn3c(n2)CN(Cc2ccoc2)CC3)nn1
cytotoxicity at 10 µM: 9.43%

Cn1ccnc1C(O)c1ccccc1N1CCN(CC2CCCC2)CC1 (stereo not given)
cytotoxicity at 10 µM: 0.135%

CC(C)c1nccn1-c1nccnc1C1CCCN1Cc1ccccc1 (stereo not given)
cytotoxicity at 10 µM: -0.943%

c1cc(CN2CCO[C@@H]3CNC[C@@H]32)cs1
cytotoxicity at 10 µM: 9.22%

CNC(=O)C(C)(C)N(C)C(=O)c1cc(COc2ccccc2OC)[nH]n1
cytotoxicity at 10 µM: -5.12%

CC(=O)N1CCC2(CC1)C(=O)N(CC1CC1)c1ccccc12
cytotoxicity at 10 µM: 11.2%

CCc1nc(C2CCCN(C(=O)c3ccncc3)C2)no1 (stereo not given)
cytotoxicity at 10 µM: -13%

CCN(C(=O)CN(CC(N)=O)C(C)C)C1=CCCC1
cytotoxicity at 10 µM: 14.1%

CSCC[C@@H]1CN2CCC[C@H]2CN1Cc1coc2ccc(C)cc2c1=O
cytotoxicity at 10 µM: 2.89%

CN(C)S(=O)(=O)N1CC[C@]2(O)CCN(c3ncccn3)C[C@@H]2C1
cytotoxicity at 10 µM: 5.74%

Cc1ccc(NC(=O)Cn2ncc(SCC(N)=O)c(Cl)c2=O)c(F)c1
cytotoxicity at 10 µM: -7.21%

CC(C)COCC(NC(=O)c1ccncc1)c1ccco1 (stereo not given)
cytotoxicity at 10 µM: -9.53%

COc1ccccc1-c1noc(CNc2ccc(F)cc2OCCO)n1
cytotoxicity at 10 µM: -37.7%

COCCNC(=O)c1cc(S(=O)(=O)N2CCCCCC2)cs1
cytotoxicity at 10 µM: -14.8%

Cc1ncc(C(=O)N2CC(C(=O)N3CCOCC3)C2)c(C)n1
cytotoxicity at 10 µM: 3.54%

O=C(c1cscn1)N1CCC2(CN(Cc3ccoc3)C2)C1
cytotoxicity at 10 µM: 7.2%

Cc1ncsc1C(=O)NCCNc1ncccc1C#N
cytotoxicity at 10 µM: -21.5%

O=C(NCCN1CCCCCC1=O)c1ccc(=O)[nH]n1
cytotoxicity at 10 µM: -19.3%

CC(C)NC(=O)NCc1nnc2n1C(C(=O)N(C)C)CC2 (stereo not given)
cytotoxicity at 10 µM: 5.45%

O=S(=O)(NCc1ccc(S(=O)(=O)N2CCCC2)s1)c1cc(Cl)ccc1Cl
cytotoxicity at 10 µM: -43.4%

CC(C)N1CCC2(CC1)C(=O)N(c1cccnc1)c1ccc(F)cc12
cytotoxicity at 10 µM: 12.4%

COCC(=O)NCc1cccc(OCCN(C)C2CCOCC2)c1
cytotoxicity at 10 µM: 8.35%

CN(C)C(=O)Cn1ccc2cc(NC(=O)N3CCOCC3)ccc21
cytotoxicity at 10 µM: 6.35%

COCCn1ccc2c(C(=O)NC(C)C)cccc21
cytotoxicity at 10 µM: 3.46%

Cc1cc(CN(C)C(=O)NC2CCCN(c3ncccn3)C2)no1 (stereo not given)
cytotoxicity at 10 µM: -7.26%

CCNC(=O)[C@@H]1C[C@H](N)CN1C(=O)CCc1ccccc1Cl
cytotoxicity at 10 µM: 4.79%

CN(C)c1ccc(C(=O)N2CCCN(C3CCCCC3)CC2)cn1
cytotoxicity at 10 µM: -6.46%

Cc1ccc(F)cc1NC(=O)CCn1cncn1
cytotoxicity at 10 µM: -0.639%

CCCNC(=O)N1CCCC2(CCC(=O)N(CCc3c[nH]cn3)C2)C1 (stereo not given)
cytotoxicity at 10 µM: 2.67%

CCOCC1CN(S(=O)(=O)N(C)C)Cc2cnn(CC3CC3)c21 (stereo not given)
cytotoxicity at 10 µM: 12%

CC(=O)N(C)CC(=O)Nc1cnc(-n2ccnc2C)nc1
cytotoxicity at 10 µM: 3.86%

CC(NCC1(N(C)C)CCOCC1)c1ccc(S(C)(=O)=O)cc1 (stereo not given)
cytotoxicity at 10 µM: -3.27%

Cc1cc(C2CCCN2C(=O)NCc2cccc(F)c2)on1 (stereo not given)
cytotoxicity at 10 µM: 24.8%

COCCN1C[C@@H]2CN(Cc3ccc(C)s3)CCC[C@]2(C(=O)O)C1
cytotoxicity at 10 µM: -96.8%

Cc1nc(N(C)C)nc(N(C)Cc2cnccn2)c1C
cytotoxicity at 10 µM: 3.4%

Cc1ccc(C(=O)Nc2ccn(CCC(N)=O)n2)cc1
cytotoxicity at 10 µM: 2.42%

O=C1CN(CCCNS(=O)(=O)c2cccc(C(=O)NC3CC3)c2)CCN1
cytotoxicity at 10 µM: -3.45%

Cc1noc([C@]23COC[C@H]2CN(C(=O)COC2CCCC2)C3)n1
cytotoxicity at 10 µM: -104%

O=C(CN1CCC(c2cccc(F)c2)C1)NCc1ccco1 (stereo not given)
cytotoxicity at 10 µM: -7.88%

CC(C)(C)c1cc(NC(=O)CNC2CCc3ncnn3C2)on1 (stereo not given)
cytotoxicity at 10 µM: 9.03%

Cc1cccc(CN2C[C@@H]3CN(C(=O)C4CCOC4)C[C@@H]3C2=O)c1 (stereo not given in full)
cytotoxicity at 10 µM: -114%

COCC1c2c(cnn2CC2CC2)CCN1Cc1ccc(C)o1 (stereo not given)
cytotoxicity at 10 µM: -0.201%

N#Cc1nccnc1NCCC1CCN(CC(F)(F)F)CC1
cytotoxicity at 10 µM: 1.6%

Cn1cnc2c1CCN(Cc1c(Cl)ccc3cccnc13)C2
cytotoxicity at 10 µM: 5.55%

Cc1cc(C(=O)NCC2(N(C)C)CCCC2)c(C)n1-c1cccnc1
cytotoxicity at 10 µM: -8.41%

CC(C)NC(=O)C1CN(C(=O)Nc2ccccc2)CC12CCOCC2 (stereo not given)
cytotoxicity at 10 µM: 4.58%

CCNC(=O)N1CC2=CC(C)(C)COc3ccc(OC)c(c32)C1
cytotoxicity at 10 µM: 8.47%

CN1CC(C(=O)NCc2ccc(OCc3cccnc3)cc2)CC1=O (stereo not given)
cytotoxicity at 10 µM: 17.7%

CS(=O)(=O)CCCNC1(c2cccc(Cl)c2)CCCC1
cytotoxicity at 10 µM: 0.245%

Cc1n[nH]c2ncc(CNC3CCCN(c4ncccn4)C3)cc12 (stereo not given)
cytotoxicity at 10 µM: 23.6%

CCC(=O)Nc1cccc(OCC(=O)N(C)Cc2nccn2CC)c1
cytotoxicity at 10 µM: 3.96%

COCCNC(=O)c1nc(-c2cn(C)cn2)n2ccccc12
cytotoxicity at 10 µM: -104%

Cc1ccc(CN2CC[C@@H]3[C@@H](CO[C@H]3CN(C)C)C2)o1
cytotoxicity at 10 µM: -130%

COCC1CCN(C(=O)c2cn(Cc3ccccc3F)nn2)CC1
cytotoxicity at 10 µM: 1.89%

CCCc1nc(N2CCSCC2)c2c(n1)c(C)nn2CC
cytotoxicity at 10 µM: 8.05%

Cn1ccc(CN2CCCC2c2ccc3c(c2)OCCCO3)cc1=O (stereo not given)
cytotoxicity at 10 µM: -4.2%

CN(C)C(=O)[C@H]1C[C@@H]2CCN(C3CCOCC3)C[C@H]2O1
cytotoxicity at 10 µM: -4.15%

CCc1nc(C(=O)N2CCN(C)c3ccccc32)c[nH]1
cytotoxicity at 10 µM: 1.16%

CCc1nc(CNC(C)Cn2cccn2)cs1 (stereo not given)
cytotoxicity at 10 µM: -4.67%

CCC(C(=O)N1CCN(S(=O)(=O)N2CCCC2)CC1)n1cccn1 (stereo not given)
cytotoxicity at 10 µM: -8.56%

CNC(C(=O)N1CCC(c2nccn2C(C)C)CC1)c1ccccc1 (stereo not given)
cytotoxicity at 10 µM: 0.258%

N#Cc1c(F)cccc1N1CCCC(C(=O)Nc2nccs2)C1 (stereo not given)
cytotoxicity at 10 µM: 8.92%

O=C(NCc1cc[nH]n1)NCC(c1ccc(F)cc1)N1CCOCC1 (stereo not given)
cytotoxicity at 10 µM: -7.77%

CC(=O)N1CC(=O)N(c2cnn(C)c2)CC12CCN(Cc1ccoc1)C2 (stereo not given)
cytotoxicity at 10 µM: -9.81%

CC(CNC(=O)c1ccco1)N1CCc2sccc2C1 (stereo not given)
cytotoxicity at 10 µM: 0.107%

COCCn1ccc(NC(=O)Nc2ccc(C)cc2)n1
cytotoxicity at 10 µM: 2.19%

O=C(c1cc(C2CC2)n[nH]1)N1C[C@H]2CC[C@](O)(c3ccccc3F)[C@H]2C1
cytotoxicity at 10 µM: 7.66%

CN[C@@H](CO)C(=O)NCc1cc2n(n1)CCCN(C1CCCCC1)C2
cytotoxicity at 10 µM: -3.14%

CC(=O)N1CCCC(c2ccnc(N(C)C)n2)C1 (stereo not given)
cytotoxicity at 10 µM: -16.2%

O=c1[nH]c2nc(NCC3CCCO3)ncc2c(=O)n1-c1cccc(F)c1 (stereo not given)
cytotoxicity at 10 µM: -9.24%

Cn1cccc(NC(=O)COc2ccc(Cl)cc2)c1=O
cytotoxicity at 10 µM: 4.69%

Cc1ccc(N2CCN(C(=O)C(O)c3cccc(Cl)c3)CC2=O)cc1 (stereo not given)
cytotoxicity at 10 µM: -5.01%

CCc1nc(C2CCCN2Cc2cc(=O)n(C)c(=O)n2C)no1 (stereo not given)
cytotoxicity at 10 µM: -11.5%

O=C1CCCN1CCN1CCCC(c2ccn[nH]2)C1 (stereo not given)
cytotoxicity at 10 µM: -16.7%

CC(C)[C@H]1CN(c2ccnc(N)n2)C[C@@H]1NC(=O)C1(C#N)CCOCC1
cytotoxicity at 10 µM: -2.8%

COc1ccc(C(C(=O)O)N2CCN(C3CCCC3)CC2)cc1OC (stereo not given)
cytotoxicity at 10 µM: -17.1%

CCc1cccc(OC2CN(C(=O)[C@@H](N)CCSC)C2)c1
cytotoxicity at 10 µM: 0.684%

CCc1nccn1C1CCCN(C(=O)Cc2ccc(OC)c(F)c2)C1 (stereo not given)
cytotoxicity at 10 µM: -3.59%

O=c1[nH]c(-c2ccncc2)ncc1-c1ccnc(NC2CCCCC2)n1
cytotoxicity at 10 µM: -9.24%

Cn1cnnc1C1CCCN(C(=O)c2cc(Cl)cc(Cl)c2)C1 (stereo not given)
cytotoxicity at 10 µM: -9.91%

Cc1ccc2c(c1)[C@@H](CC(=O)N(C)C)CCO2
cytotoxicity at 10 µM: -3.78%

CCN(CC)c1ccc(CNC(=O)c2cnccn2)cn1
cytotoxicity at 10 µM: -104%

CC(C)CC(=O)N1CCCn2cnc(CNS(C)(=O)=O)c2C1
cytotoxicity at 10 µM: -1.22%

O=C(c1n[nH]cc1Cl)N1CCOC(Cc2cccc(C(F)(F)F)c2)C1 (stereo not given)
cytotoxicity at 10 µM: 4.19%

CN(C)C(=O)[C@@H]1C[C@@H]2CCN(C3CCOCC3)C[C@@H]2O1
cytotoxicity at 10 µM: -7.56%

CNC(=O)NC(=O)CCN1CCN(c2nccs2)CC1
cytotoxicity at 10 µM: -11.1%

Cc1cc(C)n(CC2CN(CC(=O)N3CCC3)CCO2)n1 (stereo not given)
cytotoxicity at 10 µM: -10.7%

— ChEMBL document CHEMBL4513216, “Probing the Open Global Health Chemical Diversity Library for Multistage-Active Starting Points for Next-Generation Antimalarials” (ACS Infect Dis, 2020)
